Activity calls are given as the source filed them. No cut-off for these calls is given here.
Legend:
[1] = tested on: Plasma; test: Fraction unbound in Long Evans rat plasma; type: ADME, cell-free
[2] = Ratio of drug level in whole brain to plasma in Long Evans rat; type: ADME, cell-free; settings: whole brain and plasma, read-out: BPR
[3] = tested on: Rattus norvegicus; test: In vivo NET occupancy in sc dosed Long Evans rat thalamus [3H]-MeNER administered 30 mins before [3H]-MeNER challenge measured after 90 mins; type: functional
In short: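 Rats received test compound, then 30 min later sc [3H]MeNER as the NET radioligand, counted in thalamus. […] Mean reported; 95% CI typically ± half the mean.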

[4] = species: Rattus norvegicus; test: animal or person; type: functional, organism-based; settings: Long Evans, Striatum
[5] = tested on: Rattus norvegicus; test: In vivo NET occupancy in sc dosed Long Evans rat thalamus assessed as unbound plasma levels equaling 50% occupancy using [3H]-MeNER administered 30 mins before [3H]-MeNER challenge measured after 90 mins; type: functional, organism-based
[6] = target: Sodium-dependent serotonin transporter (Homo sapiens, UniProt P31645); test: Inhibition of human recombinant SERT expressed in HEK cells; type: cell-based, HEK293
Sodium-dependent serotonin transporter, sequence (P31645 whole entry): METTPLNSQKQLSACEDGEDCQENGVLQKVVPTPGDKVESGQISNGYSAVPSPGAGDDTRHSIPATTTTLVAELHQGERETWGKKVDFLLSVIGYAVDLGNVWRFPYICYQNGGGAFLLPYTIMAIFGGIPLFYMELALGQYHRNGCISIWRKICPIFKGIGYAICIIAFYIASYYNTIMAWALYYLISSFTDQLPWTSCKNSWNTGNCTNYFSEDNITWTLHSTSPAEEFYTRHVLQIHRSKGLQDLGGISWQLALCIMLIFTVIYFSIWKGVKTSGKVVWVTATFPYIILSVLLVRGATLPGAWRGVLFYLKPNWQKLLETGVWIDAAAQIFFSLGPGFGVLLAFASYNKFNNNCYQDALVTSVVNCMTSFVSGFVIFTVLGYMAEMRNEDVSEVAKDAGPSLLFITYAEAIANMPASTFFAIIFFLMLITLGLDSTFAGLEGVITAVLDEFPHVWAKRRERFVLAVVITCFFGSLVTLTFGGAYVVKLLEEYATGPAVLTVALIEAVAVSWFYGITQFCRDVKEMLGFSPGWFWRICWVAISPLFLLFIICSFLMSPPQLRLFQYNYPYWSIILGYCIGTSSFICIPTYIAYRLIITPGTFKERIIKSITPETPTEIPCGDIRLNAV
In short: (§1)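 HEK cells overexpressing human recombinant transporter; uptake inhibition read as block of a fluorescent substrate with a neurotransmitter uptake kit. Values averaged from at least n = 3, up to 2-fold variability.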

[7] = target: Sodium-dependent dopamine transporter (Homo sapiens, UniProt Q01959); test: Inhibition of human recombinant DAT expressed in HEK cells; type: cell-based, HEK293
Sodium-dependent dopamine transporter, sequence (Q01959 whole entry): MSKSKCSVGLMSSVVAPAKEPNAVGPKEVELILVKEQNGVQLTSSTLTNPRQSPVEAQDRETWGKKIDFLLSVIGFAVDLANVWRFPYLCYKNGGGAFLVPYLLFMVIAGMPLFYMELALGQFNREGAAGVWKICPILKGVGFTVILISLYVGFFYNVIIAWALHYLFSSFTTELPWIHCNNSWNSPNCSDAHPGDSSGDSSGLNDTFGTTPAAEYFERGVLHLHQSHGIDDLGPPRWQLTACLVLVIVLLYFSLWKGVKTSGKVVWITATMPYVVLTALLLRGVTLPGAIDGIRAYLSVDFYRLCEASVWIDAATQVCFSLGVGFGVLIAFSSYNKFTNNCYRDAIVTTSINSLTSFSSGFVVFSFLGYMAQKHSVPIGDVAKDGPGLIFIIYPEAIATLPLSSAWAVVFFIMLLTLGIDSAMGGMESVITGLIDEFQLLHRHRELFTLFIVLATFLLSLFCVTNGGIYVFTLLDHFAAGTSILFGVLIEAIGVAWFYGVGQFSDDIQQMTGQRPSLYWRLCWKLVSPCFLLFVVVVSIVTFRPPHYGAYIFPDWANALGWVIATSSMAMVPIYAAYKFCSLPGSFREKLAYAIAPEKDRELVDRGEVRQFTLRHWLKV

[8] = target: Sodium-dependent noradrenaline transporter (Homo sapiens, UniProt P23975); test: Inhibition of human recombinant NET expressed in HEK cells; type: cell-based, HEK293; in short: as §1
Sodium-dependent noradrenaline transporter, sequence (P23975 whole entry): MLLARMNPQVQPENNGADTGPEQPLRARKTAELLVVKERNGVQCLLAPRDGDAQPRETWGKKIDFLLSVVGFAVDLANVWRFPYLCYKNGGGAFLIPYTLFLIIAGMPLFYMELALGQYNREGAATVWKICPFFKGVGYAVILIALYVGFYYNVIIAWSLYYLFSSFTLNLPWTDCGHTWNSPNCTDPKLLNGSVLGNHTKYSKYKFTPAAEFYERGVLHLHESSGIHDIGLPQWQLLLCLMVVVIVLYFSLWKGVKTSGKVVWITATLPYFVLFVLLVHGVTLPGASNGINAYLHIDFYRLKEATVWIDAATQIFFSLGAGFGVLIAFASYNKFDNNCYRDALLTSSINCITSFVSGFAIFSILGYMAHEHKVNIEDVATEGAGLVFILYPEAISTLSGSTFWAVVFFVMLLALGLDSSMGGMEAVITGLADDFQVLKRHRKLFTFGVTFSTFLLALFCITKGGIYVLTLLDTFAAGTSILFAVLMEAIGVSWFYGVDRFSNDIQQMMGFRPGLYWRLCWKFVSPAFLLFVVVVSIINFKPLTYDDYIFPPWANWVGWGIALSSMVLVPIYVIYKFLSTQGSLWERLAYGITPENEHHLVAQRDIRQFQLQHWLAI

[9] = Intrinsic clearance in human liver microsomes; type: ADME, Microsome; settings: read-out: CLH
In short: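 Human liver microsomes; intrinsic clearance reported in μL/min/mg.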

[10] = target: Cytochrome P450 2D6 (Homo sapiens, UniProt P10635); test: Inhibition of CYP2D6 (unknown origin); type: ADME
Cytochrome P450 2D6, sequence (P10635 whole entry): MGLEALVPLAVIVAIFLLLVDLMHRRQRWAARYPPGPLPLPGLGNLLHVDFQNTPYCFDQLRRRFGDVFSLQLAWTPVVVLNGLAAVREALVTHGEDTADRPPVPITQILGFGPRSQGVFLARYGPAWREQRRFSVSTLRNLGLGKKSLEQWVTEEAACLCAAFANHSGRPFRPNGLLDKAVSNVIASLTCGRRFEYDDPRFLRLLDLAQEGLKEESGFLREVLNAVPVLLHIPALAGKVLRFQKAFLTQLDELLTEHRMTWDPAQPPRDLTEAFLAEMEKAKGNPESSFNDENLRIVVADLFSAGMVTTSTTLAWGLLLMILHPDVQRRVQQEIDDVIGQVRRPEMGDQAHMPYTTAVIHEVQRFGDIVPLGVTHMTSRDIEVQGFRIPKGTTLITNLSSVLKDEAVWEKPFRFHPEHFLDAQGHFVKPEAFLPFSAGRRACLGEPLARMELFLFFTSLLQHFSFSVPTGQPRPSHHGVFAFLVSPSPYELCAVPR

[11] = Metabolic stability of the compound assessed as GSH adduct formation; type: ADME
[12] = tested on: Rattus norvegicus; test: Antidepressant activity in sc dosed Sprague-Dawley rat assessed as increase of locomotor activity and stereotypic behavior; type: functional, organism-based
In short: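 Rats were dosed sc. Spontaneous locomotion was scored over the last 15 min of the session: distance traveled from beam breaks, and stereotypy from repeated breaks of the same beam. Data are group means ± SEM, compared with vehicle by one-way ANOVA.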

[13] = tested on: Rattus norvegicus; test: Antidepressant activity in Sprague-Dawley rat assessed as reduction of immobility time at 0.7 mg/kg, sc measured for 5 mins by forced swimming test; type: functional, organism-based; design: dose 0.7 mg/kg
In short: (§2)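 Sprague–Dawley rats dosed sc, then scored for immobility time in the forced-swim test. The positive control was desipramine at 15 mg/kg ip. Data are group means ± SEM, compared with vehicle by one-way ANOVA.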

[14] = tested on: Rattus norvegicus; test: Antidepressant activity in Sprague-Dawley rat assessed as reduction of immobility time at 2.4 to 7.3 mg/kg, sc measured for 5 mins by forced swimming test; type: functional, organism-based; in short: as §2
[15] = tested on: Rattus norvegicus; test: In vivo DAT occupancy in sc dosed Long Evans rat striatum using [3H]PE2I administered 30 mins before [3H]PE2I challenge measured after 60 mins
[16] = target: Voltage-gated inwardly rectifying potassium channel KCNH2 (Homo sapiens, UniProt Q12809); test: Inhibition of human ERG expressed in CHO-K1 cells by electrophysiological assay; type: cell-based
Voltage-gated inwardly rectifying potassium channel KCNH2, sequence (Q12809 whole entry): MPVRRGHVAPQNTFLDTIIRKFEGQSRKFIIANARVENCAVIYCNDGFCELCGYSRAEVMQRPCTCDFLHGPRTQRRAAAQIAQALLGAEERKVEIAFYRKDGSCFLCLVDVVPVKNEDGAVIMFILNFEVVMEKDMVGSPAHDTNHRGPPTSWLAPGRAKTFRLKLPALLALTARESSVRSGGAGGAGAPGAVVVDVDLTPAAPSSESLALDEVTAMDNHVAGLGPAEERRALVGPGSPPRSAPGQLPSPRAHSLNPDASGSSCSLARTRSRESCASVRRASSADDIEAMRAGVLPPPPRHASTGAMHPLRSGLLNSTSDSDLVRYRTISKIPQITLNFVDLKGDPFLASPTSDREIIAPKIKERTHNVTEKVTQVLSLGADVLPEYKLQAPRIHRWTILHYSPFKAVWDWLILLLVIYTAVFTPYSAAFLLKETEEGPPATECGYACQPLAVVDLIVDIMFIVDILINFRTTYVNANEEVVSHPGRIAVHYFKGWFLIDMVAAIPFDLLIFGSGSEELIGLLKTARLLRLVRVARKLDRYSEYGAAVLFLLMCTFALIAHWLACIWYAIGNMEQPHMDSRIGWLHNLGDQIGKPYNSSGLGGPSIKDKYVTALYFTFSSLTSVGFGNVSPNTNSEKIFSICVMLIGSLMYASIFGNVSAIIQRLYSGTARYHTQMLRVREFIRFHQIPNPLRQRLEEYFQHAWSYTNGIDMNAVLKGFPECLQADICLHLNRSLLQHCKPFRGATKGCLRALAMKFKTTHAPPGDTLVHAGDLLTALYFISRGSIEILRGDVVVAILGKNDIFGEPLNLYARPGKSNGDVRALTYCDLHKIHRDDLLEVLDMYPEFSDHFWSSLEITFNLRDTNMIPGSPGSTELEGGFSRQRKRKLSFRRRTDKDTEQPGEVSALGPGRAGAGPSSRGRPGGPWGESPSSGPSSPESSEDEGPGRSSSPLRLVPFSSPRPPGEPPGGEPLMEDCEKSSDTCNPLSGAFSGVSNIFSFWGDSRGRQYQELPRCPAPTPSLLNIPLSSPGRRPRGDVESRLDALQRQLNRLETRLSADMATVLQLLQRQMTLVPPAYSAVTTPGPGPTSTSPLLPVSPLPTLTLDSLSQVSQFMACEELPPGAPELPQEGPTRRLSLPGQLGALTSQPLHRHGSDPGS

[17] = tested on: Rattus norvegicus; test: Antidepressant activity in Sprague-Dawley rat assessed as reduction of immobility time at 1 to 30 mg/kg, sc measured for 5 mins by forced swimming test; type: functional, organism-based; in short: as §2
[18] = tested on: Rattus norvegicus; test: In vivo DAT occupancy in sc dosed Long Evans rat striatum using [3H]-PE2I administered 30 mins before [3H]-PE2I 35428 challenge measured after 60 mins; type: functional
In short: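 Test compound given sc to rats; 30 min later [3H]PE2I given sc as DAT radioligand, quantified in striatum. […] Mean reported, 95% CI typically ± half the mean.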

[19] = tested on: Rattus norvegicus; test: Antidepressant activity in Sprague-Dawley rat assessed as reduction of immobility time at 0.3 mg/kg, sc measured for 5 mins by forced swimming test; type: functional, organism-based; design: dose 0.3 mg/kg; in short: as §2
[20] = tested on: Rattus norvegicus; test: In vivo DAT occupancy in sc dosed Long Evans rat striatum assessed as unbound plasma levels equaling 50% occupancy using [3H]WIN 35428 administered 30 mins before [3H]WIN 35428 challenge measured after 60 mins; type: functional, organism-based
[21] = tested on: Rattus norvegicus; test: Antidepressant activity in Sprague-Dawley rat assessed as reduction of immobility time at 1 mg/kg, sc measured for 5 mins by forced swimming test; type: functional, organism-based; design: dose 1 mg/kg
In short: (§3)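 Rats (Sprague–Dawley) given test compound sc, then scored in forced-swim test for immobility time. Vehicle group comparison; desipramine control dosed 15 mg/kg ip. Data as group means ± SEM; significance vs vehicle by one-way ANOVA.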

[22] = tested on: Rattus norvegicus; test: Antidepressant activity in Sprague-Dawley rat assessed as reduction of immobility time at 3 to 10 mg/kg, sc measured for 5 mins by forced swimming test; type: functional, organism-based; in short: as §3

SMILES | Ki [6] [nM] | Ki [7] [nM] | Ki [8] [nM] | microsomal CLint [9] [µL/min/mg] | IC50 [10] [µM] | IC50 [16] [µM] | other results
OCC[C@]1(c2cc3ccccc3o2)CCCNC1 | 230 | 6 | 4 | 22 | > 20 |  | Cp(f) [1]: 75%; Kp [2]: 5.8; ED50 [3]: 0.17 mg/kg; EC50 [4]: 33 nM; EC50 [5]: 5.6 nM; Stability [11]: Stable; Activity [12]: inactive; Activity [13]: inactive; Activity [14]: Active; ED50 [15]: 0.8 mg/kg
C1=CCC(c2ccc3ccccc3c2)CNC1 (stereo unspecified) | 63 | 10 | 25 | 94 | 6.6 |  | 
Cc1cc(C2CC=CCN(C)C2)ccc1Cl (stereo unspecified) | 270 | 23 | 130 | 85 | 18 | 26 | 
CN1CC=CC[C@H](c2ccc(Cl)c(Cl)c2)C1 | 83 | 3 | 12 | 51 |  |  | 
CN1Cc2c(N)cccc2C(c2ccccc2)C1 (racemic) [NOMIFENSINE] |  |  |  | 37 | > 20 | > 27 | Activity [17]: Active; Cp(f) [1]: 60.5%; Kp [2]: 10.1; ED50 [3]: 0.05 mg/kg; ED50 [18]: 0.7 mg/kg; Activity [12]: Dose-dependent effect; Activity [19]: inactive
OCC[C@@]1(c2cc3ccccc3o2)CCCNC1 |  | 400 | 430 |  |  |  | 
Cc1cc(C2CC=CCNC2)ccc1Cl (stereo unspecified) |  | 24 | 170 |  |  | 26 | 
OCC[C@]1(c2ccc(Cl)c(Cl)c2)CCCNC1 | 42 | 9.3 | 3.3 | < 4 | > 20 | > 33 | 
Clc1ccc(C2CCCCNC2)cc1Cl (racemic) | 140 | 11 | 130 | 35 | 2.3 | 6.1 | 
Cc1ccc(C2CC=CCNC2)cc1Cl (stereo unspecified) | 600 | 49 | 83 | 100 | 5.6 | > 27 | 
CN1CC=CCC(c2ccc(Cl)c(Cl)c2)C1 (racemic) | 100 | 5 | 57 | 57 |  |  | 
Fc1ccc(C2CC=CCNC2)cc1Cl (stereo unspecified) | 1500 | 68 | 130 | 15 | 6.4 |  | 
OCC[C@@]1(c2ccc(Cl)c(Cl)c2)CCCNC1 | 250 | 140 | 250 | < 4 | > 20 | > 33 | 
COCCN1CC=CC[C@H](c2ccc(Cl)c(Cl)c2)C1 | 540 | 9 | 15 | 150 | 3.9 | 5.3 | 
Clc1ccc(C2CC=CCNC2)cc1 (stereo unspecified) |  | 25 | 250 |  |  | > 31 | 
Clc1ccc(C2CC=CCNC2)cc1Cl (racemic) | 220 | 6 | 66 | 30 | 5.1 |  | 
CN1CC=CC[C@@H](c2ccc(Cl)c(Cl)c2)C1 | 130 | 13 | 54 | 86 |  |  | 
Clc1ccc([C@H]2CC=CCNC2)cc1Cl | 220 | 6 | 17 | 33 | 3.9 |  | Cp(f) [1]: 7.7%; Kp [2]: 4.8; ED50 [3]: 0.5 mg/kg; ED50 [18]: 0.8 mg/kg; EC50 [20]: 220 nM; EC50 [5]: 46 nM; Stability [11]: Stable; Activity [12]: Dose-dependent effect; Activity [21]: inactive; Activity [22]: Active
C1=CCC(c2cc3ccccc3o2)CNC1 (stereo unspecified) | 240 | 23 | 46 | 83 | 7.8 | 19 | 
OCCN1CC=CC[C@H](c2ccc(Cl)c(Cl)c2)C1 | 150 | 37 | 12 | 52 | > 20 | 10 | 
Clc1cccc(C2CC=CCNC2)c1 (stereo unspecified) |  | 240 | 430 |  |  | > 33 | 
CN1CC=CCC(c2cc3ccccc3o2)C1 (stereo unspecified) | 800 | 60 | 120 | 97 | 6.7 | 15 | 
CN1CCCCC(c2ccc(Cl)c(Cl)c2)C1 (racemic) | 260 | 8 | 74 |  |  | 10 | 
Clc1ccc([C@@H]2CC=CCNC2)cc1Cl | 420 | 8 | 24 | 50 | 3.1 |  | 
